This excerpt belongs to a sample that is enriched for hits.
H69AR growth 86K = proliferation blockers of H69AR lung cancer cells, primary screen, cell-based, human, 86K library; hit rate 6% among 85,000; AID 598, 2007; viability, % at 10 µM; H69AR lung tumor viability, ATP luminescence, 72 h; active compounds read low;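 active = viability at or below 40%; inactive = viability above 40%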;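 note: multidrug resistant small cell line overexpressing MRP-1 efflux transporter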
Fibroblast inh = antiproliferative effect on LL 47 fibroblasts – human, LL 47 cells, CellTiter-Glo luminescence, primary screen; viability, % at 10 µM; AID 719, 2007; LL 47 human lung fibroblast viability, ATP luminescence; active compounds read low; hit rate 1.1% among 85,000;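 active = viability at or below 50% in the single dose screen; inactive = viability above 50%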;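 note: compound exposure lasted 72 h before the ATP readout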
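material = human LL 47 lung fibroblast cells | dosing = compounds added from tenfold dosing solution, 0.1% DMSO final | timing = overnight cell rest, 72 h compound treatment at 37 °C | measured by = CellTiter-Glo luminescence measuring cellular ATP | evaluation = % viability versus median cells-only luminescence | control set = cell-only wells, no compound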
PTEN del growth = growth suppression of PTEN-null HCT116, primary screen, cell-based, CellTiter-Glo; viability, % at 10 µM; HCT116 PTEN-null viability, 60 h; active compounds read low; hit rate 1.2% among 140,000;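 active = viability at or below a set limit, 4 SD under the median of all tested compounds, cut at about 3.7% in these data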;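 note: PTEN knockout HCT116 line with beta catenin targeted HCT116 as companion control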
HCT116 bCat-KO = primary screen for growth suppressors in beta-catenin knockout HCT116 cells (colon tumor, human); hit rate 1.5% among 140,000; viability, % at 10 µM; HCT116 beta-catenin knockout viability, CellTiter-Glo, 60 h; active compounds read low; AID 818, 2007;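 active = viability at or under a set limit, the compound median less 4 SD, cut at about 6% in these data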
HUVEC prolif 384 = inhibitors of HUVEC proliferation, primary screen, cell-based, 384-well; CellTiter-Glo luminescence, 72 h; active compounds read low; hit rate 1.1% among 86,000; viability, % at 10 µM (by protocol);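 active = viability at or below 30%; inactive = viability above 30%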
Numbers stand for hits; . = inactive; / = no result shown.

SMILES	H69AR growth 86K	Fibroblast inh	PTEN del growth	HCT116 bCat-KO	HUVEC prolif 384
COc1ccc(C(=O)N2CCN(S(=O)(=O)c3ccccc3)CC2)c(OC)c1	.	.	.	.	.
CCC(C)NS(=O)(=O)c1ccc(S(=O)(=O)N2CC=C(c3ccc(F)cc3)CC2)cc1 (stereo unspecified)	/	/	.	.	/
Cc1ccc2c(Cl)cc(Cl)c(OCC(=O)NC(=O)NCc3ccco3)c2n1	30.1	.	.	.	.
COc1ccc(C(=O)/C=C/c2ccc(OC)c(O)c2)c(F)c1	/	/	.	5.6	/
O=C(CCSCc1ccc(Cl)cc1)NC1CCCC1	/	/	.	.	/
COc1ccc(-c2cc(C(=O)Nc3c(C)nn(Cc4ccccc4Cl)c3C)no2)cc1OC	20	.	.	.	.
CC(OC(=O)c1ccc2c(=O)n3c(nc2c1)CCCCC3)C(=O)Nc1ccc(F)cc1Cl (stereo unspecified)	/	/	.	.	/
CCOc1cc(-c2c(C#N)c(N)nc3c2CCCC3)ccc1O	.	.	.	.	.
CCCC[n+]1ccn(C2=C([O-])c3ccccc3C(=O)/C2=N\S(=O)(=O)c2ccccc2)c1	8.6	.	1.6	2.1	5.1
CCc1nnc(NC(=O)c2ccc(S(=O)(=O)N(CC(C)C)CC(C)C)cc2)o1	25	.	.	.	.
COc1ccc(-c2nn(-c3ccccc3)cc2/C=N/NC(=O)c2ccc3c(c2)OCO3)cc1	/	/	.	.	/
COc1ccc(C2=Nn3c(nnc3-c3ccncc3)SC2)cc1OC	/	/	.	.	/
COc1ccccc1OCC(=O)Sc1ccc(C)cc1	.	.	.	.	.
Oc1c(CN2CCN(c3ccccn3)CC2)cc(Cl)c2cccnc12	0.1	34	2.6	2.0	.
Cc1nn(-c2ccccc2)c2sc(C(=O)n3cccn3)cc12	38	.	/	/	.
O=C(NC1CCCC1)C(c1ccc(F)cc1)N(Cc1ccc(F)cc1)C(=O)CCl (stereo unspecified)	/	/	.	.	/
COc1ccc(N(C(=O)CCl)C(C(=O)NC2CCCCC2)c2cccnc2)cc1 (stereo unspecified)	/	/	2.5	2.8	/
COc1ccc(NC(=O)c2cc(-c3ccc(C)o3)nc3ccccc23)cc1OC	34.9	.	.	.	.
C=CCN1C(=O)C2(NNc3ccccc3O2)c2ccccc21 (stereo unspecified)	13	.	.	.	23
Cc1ccc(C2C=C(c3ccccc3OC(F)F)Nc3ncnn32)cc1 (stereo unspecified)	.	/	.	.	.
COc1cc(OC)c(C2=NOC(C(=O)NCc3ccc4c(c3)OCO4)C2)cc1Cl (stereo unspecified)	22	.	.	.	.
O=C(CN1CCCc2ccccc21)N/N=C/c1c(O)ccc2ccccc12	/	/	.	.	/
O=C(/C=C/c1ccc2c(c1)OCO2)Nc1nc(-c2ccc(F)cc2F)cs1	/	/	.	5.8	/
COc1ccc2[nH]cc(C(=O)CN3CCN(C(=O)c4ccco4)CC3)c2c1	.	.	.	.	29.2
O=S1(=O)N=C2CCCN2C(c2ccc(F)cc2)N1 (stereo unspecified)	.	.	.	.	.
SMILES	H69AR growth 86K	Fibroblast inh	PTEN del growth	HCT116 bCat-KO	HUVEC prolif 384
CCOC(=O)c1c(CN2CCCCC2)n(C)c2cc(Br)c(OC)cc12	.	.	.	.	.
Cc1ccc(NC(=O)C2=C(O)CCn3c2nc2ccccc23)cc1	26.0	.	.	.	.
CCCCCCNCc1c(F)cccc1Cl	/	/	.	.	/
CC1=CC(C)(C)Nc2ccc(OC(=O)CN3C(=O)CCC3=O)cc21	/	/	1.5	1.0	/
c1ccc(-c2nc(N3CCCCCC3)c3ccccc3n2)nc1	7.6	36.6	3.4	3.8	.
O=C(CCCCCC(=O)N(CCO)CCO)N(CCO)CCO	26	.	.	.	.
COc1cc(C2C(C#N)=C(N)Oc3c2c(-c2ccccc2)nn3-c2ccccc2)cc(OC)c1OC (stereo unspecified)	/	/	.	.	/
Cc1ccc(OCC(=O)Sc2ccc(C)cc2)cc1	17	.	.	.	.
CCOc1ncccc1C(=O)N(C)CC(=O)Nc1ccccc1SC	/	/	.	.	/
CCOc1ccc(/C=C/C(=O)c2ccccc2)cc1OC	/	/	.	.	/
O=C(C1c2ccccc2Oc2ccccc21)N1CCN(c2ccc(Cl)cc2)CC1	39.1	.	.	.	.
O=C(NCc1ccc2c(c1)OCO2)C1CC(c2ccc(Cl)cc2)=NO1 (stereo unspecified)	.	.	.	.	.
Cc1cc(O)c(-c2cc(C(=O)Nc3ccc(S(=O)(=O)N4CCOCC4)cc3)[nH]n2)cc1C	33	49	.	.	.
Cc1cc(=O)oc2ccc(OC(C)C(=O)O)cc12 (stereo unspecified)	/	/	.	.	/
CCn1cc(C(=O)N[C@H](C)c2ccccc2)c(=O)c2cc(F)c(N3CCN(C)CC3)cc21	9.7	.	.	.	.
N#Cc1ccc(COC(=O)c2ccc(N3CCCC3)c([N+](=O)[O-])c2)cc1	/	/	.	.	/
CC1(C)CC(=NOC(=O)c2ccccc2)CC(C)(C)N1O	/	/	.	.	/
N=c1c2c(ncn1CCN1CCOCC1)Oc1ccc3ccccc3c1C2c1ccccc1 (stereo unspecified)	2.3	.	1.3	1.4	6.1
CCCCn1c(NC(=O)c2ccccc2)c(C#N)c2nc3ccccc3nc21	/	/	.	.	/
CCC1(C)N=C(c2ccc3c(c2)OCO3)CC(c2ccccc2O)N1 (stereo unspecified)	2.1	.	.	.	25
CC(C)(C)c1ccc(CN2C3=NCCCN3c3ccccc32)cc1	15	.	2.9	3.9	.
Cc1ccc(-n2nc3cc(C)c(NC(=S)NC(=O)/C=C/c4ccco4)cc3n2)cc1	/	/	.	5.5	/
COc1cc(NC(=O)c2cc3c(C)nc4ccccc4c3o2)cc(OC)c1OC	34.9	.	.	.	.
O=C(CSc1nc2ccc(NC(=O)CSc3nnnn3-c3ccccc3)cc2s1)Nc1ccccc1	/	/	.	.	/
COc1ccc(-n2c(SCC(=O)Nc3sc4c(c3C#N)CCCC4)nnc2-c2ccccc2OC)cc1	.	.	.	.	.
SMILES	H69AR growth 86K	Fibroblast inh	PTEN del growth	HCT116 bCat-KO	HUVEC prolif 384
Cc1sc2c(=O)n3c(nc2c1C(=O)NCCCN1CCOCC1)CCCCC3	.	.	1.5	.	.
COCCNC(=O)CSC1=N/C(=C/c2ccc(Cl)c(Cl)c2)C(=O)N1c1ccccc1F	/	/	.	.	/
COC(=O)c1sc(NC(C)=O)c(C(=O)OC)c1C	.	.	.	.	.
COc1ccc(-n2nc(C(=O)Nc3nc4ccc(OC)cc4s3)c3ccccc3c2=O)c(OC)c1	/	/	2.6	.	/
COc1cccc(/C=N/n2cnc3ccccc32)c1OC	30	.	.	.	.
CC(NC(=O)c1ccccc1)c1ccc(F)cc1 (stereo unspecified)	/	/	.	.	/
CCc1ccc(-c2nc(CN3CCCC(C(=O)NCCc4ccc(OC)c(OC)c4)C3)c(C)o2)cc1 (stereo unspecified)	37	.	3.0	1.9	.
COc1cc(/C=N/NC(=O)CN(Cc2ccco2)S(=O)(=O)c2ccccc2)ccc1O	/	/	.	.	/
Cc1ccccc1CN1C(=O)C(O)(CC(=O)c2ccncc2)c2ccccc21 (stereo unspecified)	19	.	.	.	.
CCN(CC)S(=O)(=O)c1ccc(NC(=O)CSc2nnc(-c3ccc(F)cc3)o2)cc1	.	.	.	.	.
CCOc1ccc(C2Nc3cccc4cccc(c34)N2)cc1OC	.	.	.	.	.
